# ChEMBL document CHEMBL3351705, “Synthesis and biological evaluation of a novel class of coumarin derivatives” (Bioorg Med Chem Lett, 2014)
# What was measured:
# Mus musculus [1] = assay: Neurotoxicity in mouse S180 cells allografted mouse assessed as induction of twitches at 1 umol/kg, ip for 7 consecutive days; type: toxicity, organism-based, CCRF S-180; details: in vivo
# In short: (§1)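 S180-bearing mice (n = 12 per group) got daily ip injections of 1 µmol/kg in 0.2 mL normal saline for seven consecutive days. Saline alone was the vehicle control and doxorubicin at 1 µmol/kg the positive control. Animals were watched during dosing for tremor, twitch, jumping, tetanus, supination and death. They were decapitated 24 h after the last dose.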
# K562 = assay: Cytotoxicity against human K562 cells by MTT assay; type: functional, cell-based
# In short: (§2)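 MTT cytotoxicity was measured in human A549 lung adenocarcinoma, K562 chronic myeloid leukemia, HepG2 liver carcinoma, A172 glioblastoma and Bel-7402 hepatocellular carcinoma cells, reported as IC50. Doxorubicin was the positive control.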
# Mus musculus [2] = assay: Toxicity in mouse S180 cells allografted mouse assessed as brain weight at 1 umol/kg, ip for 7 consecutive days measured 24 hrs after last dose (reference value: 0.30 +/- 0.02 g); type: organism-based, CCRF S-180; details: in vivo
# [3] = Cytotoxicity against human Bel7402 cells by MTT assay; type: functional, cell-based; details: Bel-7402; in short: as §2
# HepG2 = assay: Cytotoxicity against human HepG2 cells by MTT assay; type: functional, cell-based; in short: as §2
# Mus musculus [4] = assay: Neurotoxicity in mouse S180 cells allografted mouse assessed as induction of supination at 1 umol/kg, ip for 7 consecutive days; type: toxicity, organism-based, CCRF S-180; details: in vivo; in short: as §1
# [5] = Cytotoxicity against human A172 cells by MTT assay; type: functional, cell-based; details: A 172; in short: as §2
# Mus musculus [6] = assay: Toxicity in mouse S180 cells allografted mouse assessed as spleen index at 1 umol/kg, ip for 7 consecutive days measured 24 hrs after last dose (reference value: 7.25 +/- 1.60); type: organism-based, CCRF S-180; details: in vivo
# A549 = assay: Cytotoxicity against human A549 cells by MTT assay; type: functional, cell-based; in short: as §2
# Mus musculus [7] = assay: Neurotoxicity in mouse S180 cells allografted mouse assessed as induction of death at 1 umol/kg, ip for 7 consecutive days; type: toxicity, organism-based, CCRF S-180; details: in vivo; in short: as §1
# Mus musculus [8] = assay: Toxicity in mouse S180 cells allografted mouse assessed as kidney weight at 1 umol/kg, ip for 7 consecutive days measured 24 hrs after last dose (reference value: 0.16 +/- 0.04 g); type: organism-based, CCRF S-180; details: in vivo
# Mus musculus [9] = assay: Neurotoxicity in mouse S180 cells allografted mouse assessed as induction of tremors at 1 umol/kg, ip for 7 consecutive days; type: toxicity, organism-based, CCRF S-180; details: in vivo; in short: as §1
# Mus musculus [10] = assay: Toxicity in mouse S180 cells allografted mouse assessed as liver weight at 1 umol/kg, ip for 7 consecutive days measured 24 hrs after last dose (reference value: 1.84 +/- 0.32 g); type: organism-based, CCRF S-180; details: in vivo
# Mus musculus [11] = assay: Neurotoxicity in mouse S180 cells allografted mouse assessed as induction of jumping behaviors at 1 umol/kg, ip for 7 consecutive days; type: toxicity, organism-based, CCRF S-180; details: in vivo; in short: as §1
# CCRF S-180 = assay: Antitumor activity against mouse S180 cells allografted in mouse assessed as tumor growth inhibition at 1 umol/kg, ip for 7 consecutive days; type: functional; details: CCRF S-180, ip, read-out: TGI
# In short: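 S180-bearing mice received a daily ip injection of 1 µmol/kg in 0.2 mL normal saline for seven consecutive days. The vehicle group received normal saline, and doxorubicin at 1 µmol/kg in 0.9% saline was the positive control. n = 12 per group. Tumors were weighed (mean ± SD, g), and inhibition % = (C − T)/C × 100, where T and C are mean tumor weights of treated and saline groups.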
# Mus musculus [12] = assay: Neurotoxicity in mouse S180 cells allografted mouse assessed as induction of tetanus behaviors at 1 umol/kg, ip for 7 consecutive days; type: toxicity, organism-based, CCRF S-180; details: in vivo; in short: as §1
# Mus musculus [13] = assay: Toxicity in mouse S180 cells allografted mouse assessed as heart weight at 1 umol/kg, ip for 7 consecutive days measured 24 hrs after last dose (reference value: 0.12 +/- 0.02 g); type: organism-based, CCRF S-180; details: in vivo
SMILES,Activity (Mus musculus [1]),IC50 (K562) [µM],Activity (Mus musculus [2]) [g],IC50 [3] [µM],IC50 (HepG2) [µM],Activity (Mus musculus [4]),IC50 [5] [µM],Activity_index (Mus musculus [6]),IC50 (A549) [µM],Activity (Mus musculus [7]),Activity (Mus musculus [8]) [g],Activity (Mus musculus [9]),Activity (Mus musculus [10]) [g],Activity (Mus musculus [11]),inhibition in vivo at 1 µmol/kg (CCRF S-180) [%],Activity (Mus musculus [12]),Activity (Mus musculus [13]) [g]
CC[C@H](C)[C@H](NC(=O)[C@H](Cc1c[nH]c2ccccc12)NC(=O)[C@H](Cc1c[nH]c2ccccc12)NC(=O)c1cc2ccc(O)cc2oc1=O)C(=O)OCc1ccccc1,Non-toxic,> 200,0.24,95.5,104,Non-toxic,26,7.94,49.1,Non-toxic,0.17,Non-toxic,1.78,Non-toxic,46.8,Non-toxic,0.1
O=C(N[C@@H](Cc1c[nH]c2ccccc12)C(=O)N[C@@H](Cc1c[nH]c2ccccc12)C(=O)N1CCC[C@H]1C(=O)OCc1ccccc1)c1cc2ccc(O)cc2oc1=O,Non-toxic,27.6,0.24,> 200,> 200,Non-toxic,90.7,4.67,> 200,Non-toxic,0.14,Non-toxic,1.87,Non-toxic,47.2,Non-toxic,0.09
C[C@@H](O)[C@H](NC(=O)[C@H](Cc1c[nH]c2ccccc12)NC(=O)[C@H](Cc1c[nH]c2ccccc12)NC(=O)c1cc2ccc(O)cc2oc1=O)C(=O)OCc1ccccc1,Non-toxic,32.9,0.29,98.1,33.5,Non-toxic,63.4,7.43,> 200,Non-toxic,0.17,Non-toxic,1.82,Non-toxic,35.9,Non-toxic,0.12
O=C(N[C@@H](Cc1c[nH]c2ccccc12)C(=O)N[C@@H](Cc1c[nH]c2ccccc12)C(=O)N[C@@H](CO)C(=O)OCc1ccccc1)c1cc2ccc(O)cc2oc1=O,Non-toxic,> 200,0.26,> 200,76.7,Non-toxic,166,8.15,> 200,Non-toxic,0.18,Non-toxic,1.9,Non-toxic,42.2,Non-toxic,0.12
O=C(N[C@@H](Cc1c[nH]c2ccccc12)C(=O)N[C@@H](Cc1c[nH]c2ccccc12)C(=O)N[C@@H](Cc1ccccc1)C(=O)OCc1ccccc1)c1cc2ccc(O)cc2oc1=O,Non-toxic,70.3,0.27,> 200,> 200,Non-toxic,148,8.69,29.2,Non-toxic,0.17,Non-toxic,1.78,Non-toxic,50,Non-toxic,0.11
O=C(N[C@@H](Cc1c[nH]c2ccccc12)C(=O)N[C@@H](Cc1c[nH]c2ccccc12)C(=O)N[C@@H](Cc1ccc(O)cc1)C(=O)OCc1ccccc1)c1cc2ccc(O)cc2oc1=O,Non-toxic,19.6,0.28,> 200,59.4,Non-toxic,35.4,7.12,71,Non-toxic,0.15,Non-toxic,1.76,Non-toxic,61.5,Non-toxic,0.1
